Assay results taken from article PMC4716659 (European journal of medicinal chemistry, 2015).
≈ marks a conversion by molar mass, not a printed value. Each block holds one molecule with its values, some of them ahead of it.

How the values were obtained:
[1] = tested on: methicillin-resistant Staphylococcus aureus (MRSA) ATCC 43300; test: MIC, broth microdilution; assay type: cell-based; settings: MRSA ATCC 43300
S. aureus NRS37 (VISA) [2] = test: MBC, plating onto TSA; assay type: cell-based, Staphylococcus aureus
S. aureus NRS107 (MRSA) [3] = test: MBC, plating onto TSA; assay type: cell-based, Staphylococcus aureus
S. aureus USA 400 (MRSA) [4] = test: MBC, plating onto TSA; assay type: cell-based, Staphylococcus aureus
S. aureus VRS1 (VRSA) [5] = test: MBC, plating onto TSA; assay type: cell-based, Staphylococcus aureus
S. aureus NRS1 (VISA) [6] = test: MIC, broth microdilution; assay type: cell-based, Staphylococcus aureus
S. aureus NRS194 (MRSA) [7] = test: MIC, broth microdilution; assay type: cell-based, Staphylococcus aureus
[8] = tested on: S. aureus ATCC 43300 (MRSA); test: MBC, plating onto TSA; assay type: cell-based, Staphylococcus aureus
S. aureus NRS107 (MRSA) [9] = test: MIC, broth microdilution; assay type: cell-based, Staphylococcus aureus
S. aureus USA 400 (MRSA) [10] = test: MIC, broth microdilution; assay type: cell-based, Staphylococcus aureus
S. aureus VRS4 (VRSA) [11] = test: MBC, plating onto TSA; assay type: cell-based, Staphylococcus aureus
S. aureus VRS5 (VRSA) [12] = test: MIC, broth microdilution; assay type: cell-based, Staphylococcus aureus
S. aureus VRS4 (VRSA) [13] = test: MIC, broth microdilution; assay type: cell-based, Staphylococcus aureus
S. aureus USA300 (MRSA) [14] = test: MBC, plating onto TSA; assay type: cell-based, Staphylococcus aureus
S. aureus USA500 (MRSA) [15] = test: MBC, plating onto TSA; assay type: cell-based, Staphylococcus aureus
S. aureus NRS194 (MRSA) [16] = test: MBC, plating onto TSA; assay type: cell-based, Staphylococcus aureus
S. aureus NRS119 (MRSA) [17] = test: MBC, plating onto TSA; assay type: cell-based, Staphylococcus aureus
S. aureus USA500 (MRSA) [18] = test: MIC, broth microdilution; assay type: cell-based, Staphylococcus aureus
S. aureus USA300 (MRSA) [19] = test: MIC, broth microdilution; assay type: cell-based, Staphylococcus aureus
S. aureus NRS19 (VISA) [20] = test: MBC, plating onto TSA; assay type: cell-based, Staphylococcus aureus
S. aureus NRS119 (MRSA) [21] = test: MIC, broth microdilution; assay type: cell-based, Staphylococcus aureus
S. aureus VRS1 (VRSA) [22] = test: MIC, broth microdilution; assay type: cell-based, Staphylococcus aureus
S. aureus VRS5 (VRSA) [23] = test: MBC, plating onto TSA; assay type: cell-based, Staphylococcus aureus
S. aureus NRS19 (VISA) [24] = test: MIC, broth microdilution; assay type: cell-based, Staphylococcus aureus
two VISA isolates = test: MIC against VISA isolates; assay type: cell-based; settings: Staphylococcus aureus
S. aureus NRS37 (VISA) [25] = test: MIC, broth microdilution; assay type: cell-based, Staphylococcus aureus
S. aureus NRS1 (VISA) [26] = test: MBC, plating onto TSA; assay type: cell-based, Staphylococcus aureus
[27] = tested on: human embryonic kidney (HEK293) cell line; test: In vitro cytotoxicity, MTS assay; settings: 40 μg/mL
MRSA USA300 = test: Time-kill analysis; assay type: cell-based, Staphylococcus aureus; settings: MRSA USA300, 3 × MIC, 37 °C
Outline: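 Late-log-phase cells diluted to ~1 × 10^8 CFU/mL in MHB and exposed to test compound or vancomycin in triplicate at 37 °C. 20 μL samples taken at 0, 2, 4, 6, 8, 10, 12 and 24 h, serially diluted in PBS, and plated on TSA. Plates incubated 18–20 h at 37 °C, then viable CFU/mL counted. Data given as mean ± standard deviation.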

[28] = Microsomal stability analysis
[29] = Staphylococcus aureus, ATCC43300|MRSA
[30] = Staphylococcus aureus, NRS37|VISA
[31] = Staphylococcus aureus, MRSA|NRS107
[32] = Staphylococcus aureus, MRSA|USA400
[33] = Staphylococcus aureus, NRS1|VISA
[34] = Staphylococcus aureus, MRSA|NRS194
[35] = Staphylococcus aureus, MRSA|USA300
[36] = Staphylococcus aureus, MRSA|USA500
[37] = Staphylococcus aureus, MRSA|NRS119
[38] = Staphylococcus aureus, NRS19|VISA
[39] = human liver microsomes, with NADPH

SMILES: [H]/N=C(\N)NN=C(C)c1sc(-c2ccc(-c3ccc(F)cc3)cc2)nc1C [22b, (E)-2-(1-(2-(4′-Fluoro-[1,1′-biphenyl]-4-yl)-4-methylthiazol-5-yl)ethylidene)hydrazinecarboximidamide]
MBC (S. aureus NRS37 (VISA) [2]; [30]): 5.9 µg/mL (≈ 16.1 µM)
MBC (S. aureus NRS107 (MRSA) [3]; [31]): 5.9 µg/mL (≈ 16.1 µM)
MBC (S. aureus USA 400 (MRSA) [4]; [32]): 11.7 µg/mL (≈ 31.8 µM)
MBC (S. aureus VRS1 (VRSA) [5]; Staphylococcus aureus, VRSA): 2.9 µg/mL (≈ 7.89 µM)
MIC (S. aureus NRS1 (VISA) [6]; [33]): 2.9 µg/mL (≈ 7.89 µM)
MIC (S. aureus NRS194 (MRSA) [7]; [34]): 5.9 µg/mL (≈ 16.1 µM)
MBC [8, 29]: 5.9 µg/mL (≈ 16.1 µM)
MIC (S. aureus NRS107 (MRSA) [9]; [31]): 2.9 µg/mL (≈ 7.89 µM)
MIC (S. aureus USA 400 (MRSA) [10]; [32]): 5.9 µg/mL (≈ 16.1 µM)
MBC (S. aureus VRS4 (VRSA) [11]; Staphylococcus aureus, VRSA): 2.9 µg/mL (≈ 7.89 µM)
MIC (S. aureus VRS5 (VRSA) [12]; Staphylococcus aureus, VRSA): 2.9 µg/mL (≈ 7.89 µM)
MIC (S. aureus VRS4 (VRSA) [13]; Staphylococcus aureus, VRSA): 2.9 µg/mL (≈ 7.89 µM)
MBC (S. aureus USA300 (MRSA) [14]; [35]): 5.9 µg/mL (≈ 16.1 µM)
MBC (S. aureus USA500 (MRSA) [15]; [36]): 5.9 µg/mL (≈ 16.1 µM)
MBC (S. aureus NRS194 (MRSA) [16]; [34]): 11.7 µg/mL (≈ 31.8 µM)
MBC (S. aureus NRS119 (MRSA) [17]; [37]): 11.7 µg/mL (≈ 31.8 µM)
MIC (S. aureus USA500 (MRSA) [18]; [36]): 5.9 µg/mL (≈ 16.1 µM)
MIC (S. aureus USA300 (MRSA) [19]; [35]): 5.9 µg/mL (≈ 16.1 µM)
MIC [1, 29]: 5.9 µg/mL (≈ 16.1 µM)
MBC (S. aureus NRS19 (VISA) [20]; [38]): 5.9 µg/mL (≈ 16.1 µM)
MIC (S. aureus NRS119 (MRSA) [21]; [37]): 5.9 µg/mL (≈ 16.1 µM)
MIC (S. aureus VRS1 (VRSA) [22]; Staphylococcus aureus, VRSA): 2.9 µg/mL (≈ 7.89 µM)
MBC (S. aureus VRS5 (VRSA) [23]; Staphylococcus aureus, VRSA): 2.9 µg/mL (≈ 7.89 µM)
MIC (S. aureus NRS19 (VISA) [24]; [38]): 5.9 µg/mL (≈ 16.1 µM)
MIC (two VISA isolates): 2.9 to 5.9 µg/mL (≈ 7.89 to 16.1 µM)
MIC (S. aureus NRS37 (VISA) [25]; [30]): 2.9 µg/mL (≈ 7.89 µM)
MBC (S. aureus NRS1 (VISA) [26]; [33]): 2.9 µg/mL (≈ 7.89 µM)
toxicity to mammalian cells (MTS assay) [27]: toxic

SMILES: [H]/N=C(\N)NN=C(C)c1sc(-c2ccc(C#CCCCCCCC)cc2)nc1C [compound 7, (E)-2-(1-(4-Methyl-2-[4-(non-1-yn-1-yl)phenyl]thiazol-5-yl)ethylidene)hydrazinecarboximidamide]
MIC [1, 29]: 12.6 µg/mL (≈ 31.9 µM)

SMILES: CCCCc1ccc(-c2nc(C)c(C(N)=O)s2)cc1 [compound 9, 2-(4-Butylphenyl)-4-methylthiazole-5-carboxamide]
MIC [1, 29]: > 35.1 µg/mL

SMILES: [H]/N=C(/N)NN=C(C)c1sc(-c2ccc(C#CCCCC)cc2)nc1C [compound 5, (Z)-2-(1-(2-(4-(Hex-1-yn-1-yl)phenyl)-4-methylthiazol-5-yl)ethylidene) hydrazinecarboximidamide]
MBC (S. aureus NRS37 (VISA) [2]; NRS37 (VISA)): 1.4 µg/mL (≈ 3.96 µM)
MBC (S. aureus NRS107 (MRSA) [3]; NRS107 (MRSA)): 1.4 µg/mL (≈ 3.96 µM)
MBC (S. aureus USA 400 (MRSA) [4]; USA 400 (MRSA)): 1.4 µg/mL (≈ 3.96 µM)
MBC (S. aureus VRS1 (VRSA) [5]; VRS1 (VRSA)): 1.4 µg/mL (≈ 3.96 µM)
MIC (S. aureus NRS1 (VISA) [6]; NRS1 (VISA)): 0.7 µg/mL (≈ 1.98 µM)
MIC (S. aureus NRS194 (MRSA) [7]; NRS194 (MRSA)): 1.4 µg/mL (≈ 3.96 µM)
MBC ([8]; ATCC 43300 (MRSA)): 1.4 µg/mL (≈ 3.96 µM)
MIC (S. aureus NRS107 (MRSA) [9]; NRS107 (MRSA)): 1.4 µg/mL (≈ 3.96 µM)
MIC (S. aureus USA 400 (MRSA) [10]; USA 400 (MRSA)): 1.4 µg/mL (≈ 3.96 µM)
MBC (S. aureus VRS4 (VRSA) [11]; VRS4 (VRSA)): 2.8 µg/mL (≈ 7.92 µM)
MIC (S. aureus VRS5 (VRSA) [12]; VRS5 (VRSA)): 2.8 µg/mL (≈ 7.92 µM)
MIC (S. aureus VRS4 (VRSA) [13]; VRS4 (VRSA)): 1.4 µg/mL (≈ 3.96 µM)
MBC (S. aureus USA300 (MRSA) [14]; USA300 (MRSA)): 1.4 µg/mL (≈ 3.96 µM)
MBC (S. aureus USA500 (MRSA) [15]; USA500 (MRSA)): 1.4 µg/mL (≈ 3.96 µM)
MBC (S. aureus NRS194 (MRSA) [16]; NRS194 (MRSA)): 1.4 µg/mL (≈ 3.96 µM)
MBC (S. aureus NRS119 (MRSA) [17]; NRS119 (MRSA)): 1.4 µg/mL (≈ 3.96 µM)
MIC (S. aureus USA500 (MRSA) [18]; USA500 (MRSA)): 1.4 µg/mL (≈ 3.96 µM)
MIC (S. aureus USA300 (MRSA) [19]; USA300 (MRSA)): 1.4 µg/mL (≈ 3.96 µM)
MIC [1]: 1.4 µg/mL (≈ 3.96 µM)
time to completely eradicate MRSA growth (MRSA USA300): ≤ 4 h
NADPH-dependent CLint [28, 39]: 3.7 µL/min/mg
NADPH-dependent T1/2 [28, 39]: >4 h
NADPH-free T1/2 ([28]; human liver microsomes, without NADPH): >4 h
half-life ([28]; pooled human liver microsomes): exceeds 4 hours
MBC (S. aureus NRS19 (VISA) [20]; NRS19 (VISA)): 1.4 µg/mL (≈ 3.96 µM)
MIC (S. aureus NRS119 (MRSA) [21]; NRS119 (MRSA)): 1.4 µg/mL (≈ 3.96 µM)
MIC (S. aureus VRS1 (VRSA) [22]; VRS1 (VRSA)): 1.4 µg/mL (≈ 3.96 µM)
MBC (S. aureus VRS5 (VRSA) [23]; VRS5 (VRSA)): 2.8 µg/mL (≈ 7.92 µM)
MIC (S. aureus NRS19 (VISA) [24]; NRS19 (VISA)): 1.4 µg/mL (≈ 3.96 µM)
MIC (S. aureus NRS37 (VISA) [25]; NRS37 (VISA)): 1.4 µg/mL (≈ 3.96 µM)
MBC (S. aureus NRS1 (VISA) [26]; NRS1 (VISA)): 0.7 µg/mL (≈ 1.98 µM)

Continued, values first:

MIC [1, 29]: > 42.4 µg/mL
SMILES: CCCCc1ccc(-c2nc(C)c(C(=O)NNC(=N)N)s2)cc1 [compound 11, 2-(2-(4-Butylphenyl)-4-methylthiazole-5-carbonyl)hydrazinecarboximidamide]

MIC [1]: >38.3 µg/mL
MIC [1, 29]: > 35.1 µg/mL
SMILES: CCCCc1ccc(-c2nc(C)c(-c3nnn[nH]3)s2)cc1 [compound 16, 2-(4-Butylphenyl)-4-methyl-5-(1H-tetrazol-5-yl)thiazole]

MIC [1, 29]: 44.5 µg/mL (≈ 128 µM)
SMILES: CCCCc1ccc(-c2nc(C)c(C(=O)NC[C@@H](O)CO)s2)cc1 [compound 12, (R)-2-(4-Butylphenyl)-N-(2,3-dihydroxypropyl)-4methylthiazole-5-carboxamide]

MIC [1, 29]: > 45.8 µg/mL
SMILES: CCCCc1ccc(-c2nc(C)c(C(=O)NC(=N)NC(=N)N)s2)cc1 [compound 10, 2-(4-Butylphenyl)-N-(N-carbamimidoylcarbamimidoyl)-4-methylthiazole-5-carboxamide]
